30 compounds from ChEMBL document CHEMBL4680257, “Discovery of novel NF-кB inhibitor based on scaffold hopping: 1,4,5,6,7,8-hexahydropyrido[4,3-d]pyrimidine” (Eur J Med Chem, 2020) can be followed below.

What is called pIC50 is the IC50 on a negative log10 scale, so that one unit is a factor of ten. A word on the inhibition: it is the drop in the measured response relative to a control, in per cent.

pIC50: −log10 of the molar value.

One series deals with SMMC-7721. The series is described as follows: Cytotoxicity against human SMMC-7721 cells assessed as reduction in cell viability incubated for 24 hrs by MTT assay. It is filed as functional, cell-based. Particulars: SMMC-7721, 24 h. In outline:
(§1)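 Cells kept at 37 °C in 5% CO₂. HepG2 grown in DMEM with 10% serum; HHL-5, LO2 and SMMC-7721 in 1640 medium with 10% serum. Seeded, grown 24 h, then exposed 24 h to 10, 5, 2.5, 1.25, 0.625 and 0.3125 µg/mL. MTT (5 mg/mL) added for 4 h at 37 °C; formazan dissolved in DMSO, OD read at 570 nm. IC50 averaged from three replicates.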
(Tetrazolium assays rely on reduction of a dye to a coloured formazan, in cell work by metabolically active cells.)

A further series concerns HepG2. The series is described as follows: Cytotoxicity against human HepG2 cells assessed as reduction in cell viability incubated for 24 hrs by MTT assay. The series is classed as functional, cell-based. Particulars: HepG2, 24 h. In outline: as §1
A further series relates to L02. The series is described as follows: Cytotoxicity against human L02 cells assessed as reduction in cell viability incubated for 24 hrs by MTT assay. The series is classed as cell-based. Particulars: L02, 24 h. The gist of the method:
as §1

Series [1] is described as follows: Cytotoxicity against human HHL-5 cells assessed as reduction in cell viability incubated for 24 hrs by MTT assay. The series is classed as cell-based. Particulars: HHL-5, 24 h. The gist of the method: as §1
Series [2] deals with RAW264.7. The series is described as follows: Cytotoxicity against mouse RAW264.7 cells assessed as reduction in cell viability at 5 uM incubated for 24 hrs by MTT assay. The series is classed as cell-based. Particulars: raw264.7, 24 h.
In series [3] the test system is RAW264.7. The series is described as follows: Antiinflammatory activity against mouse RAW264.7 cells assessed as LPS-induced IL-6 at 5 uM pretreated for 2 hrs followed by LPS stimulation and measured after 22 hrs by ELISA relative to control (reference value: 0 %). The following applies: time 24 hrs. The series is classed as functional. On the technique in general: An ELISA detects its analyte on a solid surface through an enzyme-linked reagent.

The test system of series [4] is RAW264.7. The series is described as follows: Antiinflammatory activity against mouse RAW264.7 cells assessed as LPS-induced TNF-alpha at 5 uM pretreated for 2 hrs followed by LPS stimulation and measured after 22 hrs by ELISA (reference value: 0 %). It is filed as functional. Particulars: time 24 hrs.

On to `CC(=O)Nc1ccc(S(=O)(=O)N2C/C(=C\c3cccc(F)c3)C(=O)/C(=C/c3cccc(F)c3)C2)cc1`, for which the pIC50 is 4.99 in the series with SMMC-7721, 4.95 in the series with HepG2, 4.76 in the series with L02 and 4.77 in series [1]. Moreover, the Activity entry in the series with RAW264.7 [2] was “Non-Toxic”.
As for `Cl.NC1=NC(c2cccc(F)c2)C2=C(N1)/C(=C/c1cccc(F)c1)CN(S(=O)(=O)c1ccccc1)C2` (stereo not given), the pIC50 with SMMC-7721 is 4.89; with HepG2 it was 5.43; with L02 it was 4.42; in series [1] it was 4.95. In addition, the inhibition at 5 µM stood at 56.3% in the series on RAW264.7 [3] and 54% in the series on RAW264.7 [4]. In addition, the Activity result in the series with RAW264.7 [2] is on record as “Non-Toxic”.
For the compound `Cl.NC1=NC(c2ccccc2F)C2=C(N1)/C(=C/c1ccccc1F)CN(S(=O)(=O)c1ccc(C(F)(F)F)cc1)C2` (stereo not given), the pIC50 with SMMC-7721 was 5.46; with HepG2 it was 5.41; in the series with L02 it was 4.66; in series [1], 4.68. The figures for the inhibition at 5 µM in the series with RAW264.7 [3] and in the series on RAW264.7 [4] were 82.3% and 84.4%, respectively. Also, in the series with RAW264.7 [2], the Activity entry was “Non-Toxic”.
Regarding `O=C1/C(=C/c2ccccc2F)CN(S(=O)(=O)c2ccc(F)cc2)C/C1=C\c1ccccc1F`, the pIC50 in the series with SMMC-7721 is 5.11; in the series on HepG2, 5.10; in the series with L02, 4.76; in series [1], 4.84. Also, in the series on RAW264.7 [2], the Activity entry is listed as “Non-Toxic”.
The matching figures for `O=C1/C(=C/c2ccc(F)cc2)CN(S(=O)(=O)c2ccc(Br)cc2)C/C1=C\c1ccc(F)cc1`: 4.94, 5.10, 4.79, 4.77 and “Non-Toxic”.
As for `N#Cc1ccc(S(=O)(=O)N2C/C(=C\c3ccccc3F)C(=O)/C(=C/c3ccccc3F)C2)cc1`, the pIC50 with SMMC-7721 is 4.84; in the series on HepG2, 4.78; in the series with L02 it was 4.96; in series [1], 4.87. The Activity result in the series with RAW264.7 [2] is “Non-Toxic”.
For `N#Cc1ccc(S(=O)(=O)N2C/C(=C\c3ccc(F)cc3)C(=O)/C(=C/c3ccc(F)cc3)C2)cc1` the same measures were 4.82, 5.01, 4.83, 4.84 and “Non-Toxic”.
For `O=C1/C(=C/c2ccccc2F)CN(S(=O)(=O)c2ccc([N+](=O)[O-])cc2)C/C1=C\c1ccccc1F` the same measures were 5.21, 4.78, 4.81, 5.18 and “Non-Toxic”.
Take `O=C1/C(=C/c2ccccc2F)CN(S(=O)(=O)c2ccc(Br)cc2)C/C1=C\c1ccccc1F`: the pIC50 in the series on SMMC-7721 was 5.28; in the series with HepG2, 4.86; in the series on L02 it was 4.79; in series [1], 4.85. Moreover, the Activity entry in the series with RAW264.7 [2] was “Non-Toxic”.
Take `O=C1/C(=C/c2cccc(F)c2)CN(S(=O)(=O)c2ccc(Cl)cc2)C/C1=C\c1cccc(F)c1`: the pIC50 in the series on SMMC-7721 was 5.11; in the series on HepG2, 4.88; in the series with L02 it was 4.80; in series [1], 4.97. Also, the Activity result in the series on RAW264.7 [2] is “Non-Toxic”.
The matching figures for `Cc1ccc(S(=O)(=O)N2C/C(=C\c3ccc(F)cc3)C(=O)/C(=C/c3ccc(F)cc3)C2)cc1`: 5.30, 5.35, 4.85, 5.22 and “Non-Toxic”.
For `O=C1/C(=C/c2cccc(F)c2)CN(S(=O)(=O)c2ccc([N+](=O)[O-])cc2)C/C1=C\c1cccc(F)c1`, the pIC50 was 4.82 in the series on SMMC-7721, 5.09 in the series on HepG2, 4.97 in the series with L02 and 4.84 in series [1]. Further, in the series on RAW264.7 [2], the Activity entry is recorded as “Non-Toxic”.
For `O=C1/C(=C/c2ccccc2F)CN(S(=O)(=O)c2ccc(Cl)cc2)C/C1=C\c1ccccc1F` the same measures were 5.35, 4.96, 4.85, 5.02 and “Non-Toxic”.
The matching figures for `O=C1/C(=C/c2cccc(F)c2)CN(S(=O)(=O)c2ccc(F)cc2)C/C1=C\c1cccc(F)c1`: 4.87, 5.30, 4.66, 4.81 and “Non-Toxic”.
As for `O=C1/C(=C/c2ccc(F)cc2)CN(S(=O)(=O)c2ccccc2)C/C1=C\c1ccc(F)cc1`, the pIC50 with SMMC-7721 is 5.04; in the series with HepG2 it was 4.73; with L02 it was 4.73; in series [1], 5.11. Further, the Activity entry with RAW264.7 [2] is given as “Non-Toxic”.
As for `O=C1/C(=C/c2ccc(F)cc2)CN(S(=O)(=O)c2ccc([N+](=O)[O-])cc2)C/C1=C\c1ccc(F)cc1`, the pIC50 with SMMC-7721 was 5.30; with HepG2, 5.27; in the series on L02, 4.79; in series [1], 5.11. Further, the Activity result in the series on RAW264.7 [2] is recorded as “Non-Toxic”.
As for `O=C1/C(=C/c2ccc(F)cc2)CN(S(=O)(=O)c2ccc(F)cc2)C/C1=C\c1ccc(F)cc1`, the pIC50 in the series with SMMC-7721 was 4.83; with HepG2 it was 5.09; in the series on L02, 4.83; in series [1], 4.93. In the series on RAW264.7 [2], the Activity entry is reported as “Non-Toxic”.
Consider `O=C1/C(=C/c2cccc(F)c2)CN(S(=O)(=O)c2ccc(C(F)(F)F)cc2)C/C1=C\c1cccc(F)c1`, for which the pIC50 is 5.38 in the series with SMMC-7721, 5.62 in the series with HepG2, 4.74 with L02 and 4.87 in series [1]. Moreover, the Activity result with RAW264.7 [2] is “Non-Toxic”.
The matching figures for `Cc1ccc(S(=O)(=O)N2C/C(=C\c3ccccc3F)C(=O)/C(=C/c3ccccc3F)C2)cc1`: 5.39, 4.85, 4.78, 5.10 and “Non-Toxic”.
For `CC(=O)Nc1ccc(S(=O)(=O)N2C/C(=C\c3ccc(F)cc3)C(=O)/C(=C/c3ccc(F)cc3)C2)cc1` the same measures were 5.01, 5.13, 4.71, 4.82 and “Non-Toxic”.
The matching figures for `O=C1/C(=C/c2cccc(F)c2)CN(S(=O)(=O)c2ccccc2)C/C1=C\c1cccc(F)c1`: 4.89, 5.47, 4.79, 4.77 and “Non-Toxic”.
With `O=C1/C(=C/c2ccc(F)cc2)CN(S(=O)(=O)c2ccc(C(F)(F)F)cc2)C/C1=C\c1ccc(F)cc1`, the pIC50 in the series with SMMC-7721 is 5.36; with HepG2, 5.49; in the series with L02 it was 4.87; in series [1], 4.79. Besides, in the series on RAW264.7 [2], the Activity result was “Non-Toxic”.
For `N#Cc1ccc(S(=O)(=O)N2C/C(=C\c3cccc(F)c3)C(=O)/C(=C/c3cccc(F)c3)C2)cc1` the same measures were 5.35, 5.59, 4.81, 5.12 and “Non-Toxic”.
For `O=C1/C(=C/c2ccc(F)cc2)CN(S(=O)(=O)c2ccc(Cl)cc2)C/C1=C\c1ccc(F)cc1` the same measures were 5.15, 5.35, 4.81, 4.75 and “Non-Toxic”.
For `Cc1ccc(S(=O)(=O)N2C/C(=C\c3cccc(F)c3)C(=O)/C(=C/c3cccc(F)c3)C2)cc1` the same measures were 4.74, 5.46, 4.80, 4.95 and “Non-Toxic”.
Turning to `COc1cccc2c1C(=O)c1c(O)c3c(c(O)c1C2=O)C[C@@](O)(C(=O)CO)C[C@@H]3O[C@H]1C[C@H](N)[C@H](O)[C@H](C)O1` [DOXORUBICIN], the pIC50 with HepG2 was 6.00; in the series on L02, 4.86; in series [1] it was 4.91.
Consider `O=C1/C(=C/c2ccccc2F)CN(S(=O)(=O)c2ccccc2)C/C1=C\c1ccccc1F`, for which the pIC50 was 5.24 in the series with SMMC-7721, 4.80 in the series with HepG2, 4.75 with L02 and 4.57 in series [1]. Moreover, the Activity entry in the series on RAW264.7 [2] is “Non-Toxic”.
For `CC(=O)Nc1ccc(S(=O)(=O)N2C/C(=C\c3ccccc3F)C(=O)/C(=C/c3ccccc3F)C2)cc1`, the values for the pIC50 (in the series on HepG2; in series [1]) were 5.28 and 4.87, respectively. Also, in the series on RAW264.7 [2], the Activity entry is listed as “Non-Toxic”.
`O=C1/C(=C/c2ccccc2F)CN(S(=O)(=O)c2ccc(C(F)(F)F)cc2)C/C1=C\c1ccccc1F`: the pIC50 is 5.28 in the series with SMMC-7721, 5.31 in the series on HepG2, 4.79 in the series with L02 and 4.82 in series [1]. Moreover, the Activity result in the series on RAW264.7 [2] was “Non-Toxic”.
For the compound `O=C1/C(=C/c2cccc(F)c2)CN(S(=O)(=O)c2ccc(Br)cc2)C/C1=C\c1cccc(F)c1`, the pIC50 was 4.93 in the series with SMMC-7721, 5.11 in the series with HepG2, 4.80 with L02 and 4.78 in series [1]. Also, the Activity result in the series on RAW264.7 [2] is listed as “Non-Toxic”.
